SENP7 block: SENP7 protease inhibition; actives 1.5% (n = 330,000); inhibition, % at 5 µM; Q9BQF6; recombinant SENP7, Z-RLRGG-aminoluciferin luminescence, 40 min;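 active = inhibition above about 50% at the single test dose, limit read from the data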
SENP6 inh: blocks the human protease SENP6. Recombinant SENP6 catalytic domain, aminoluciferin luminescence. inhibition, % at 10 µM. actives 1.8% (n = 330,000);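 active = inhibition above about 50% at the single tested dose, limit read from the data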
Target sequence (Q9GZR1 628-1112 limits assumed): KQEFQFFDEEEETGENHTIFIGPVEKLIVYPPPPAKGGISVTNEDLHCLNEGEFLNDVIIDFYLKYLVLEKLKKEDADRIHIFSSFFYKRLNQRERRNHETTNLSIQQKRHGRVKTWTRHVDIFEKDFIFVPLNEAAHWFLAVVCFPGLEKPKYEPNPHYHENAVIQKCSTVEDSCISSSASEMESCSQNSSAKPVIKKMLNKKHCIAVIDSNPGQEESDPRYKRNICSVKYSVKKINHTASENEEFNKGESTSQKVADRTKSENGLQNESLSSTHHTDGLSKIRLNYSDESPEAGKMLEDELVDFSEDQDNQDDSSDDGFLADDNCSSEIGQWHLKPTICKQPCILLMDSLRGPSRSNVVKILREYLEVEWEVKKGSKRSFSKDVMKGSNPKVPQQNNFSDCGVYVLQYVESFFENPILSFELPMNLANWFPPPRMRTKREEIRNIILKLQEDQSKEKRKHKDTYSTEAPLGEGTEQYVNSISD
Apaf1 inhib: human Apaf-1 inhibition. O14727. reconstituted apoptosome caspase-3 activity, DEVD-Rh110 fluorescence. inhibition, % at 20 µM. actives 0.71% (n = 330,000). AID 489030; active = inhibition of at least 40% at 20 µM
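System: Apoptosome proteins | Medium: Hepes pH 7.5 with detergent and BSA | Also added: Cytochrome c trigger plus (Z-DEVD)2-Rh110 caspase-3 substrate | Incubation: 30 min compound preincubation, 50 min activation, room temperature | Detection: Rhodamine 110 fluorescence at Ex 480/Em 540 nm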
SENP8 block-1: inhibitors of human SENP8 protease. Q96LD8. purified SENP8, Z-RLRGG-aminoluciferin cleavage, luminescence. inhibition, % at 10 µM. actives 1.2% (n = 330,000). AID 2540; in the data active = inhibition above about 50%
UBC13 polyUb: blocks human UBC13 polyubiquitin chain formation. P61088. TR-FRET. inhibition, % at 20 µM. actives 0.47% (n = 330,000); in the data active = inhibition above about 45%, passing the limit was not always enough
Target sequence (P61088 whole entry, looked up): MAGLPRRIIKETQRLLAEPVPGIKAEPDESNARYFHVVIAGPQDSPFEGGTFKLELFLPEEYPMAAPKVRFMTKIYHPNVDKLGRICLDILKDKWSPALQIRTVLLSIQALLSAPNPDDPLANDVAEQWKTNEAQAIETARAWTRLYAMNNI
SENP8 block-2: inhibitors of human SENP8 protease | Q96LD8 | recombinant SENP8, Nedd8 substrate fluorescence | inhibition, % at 20 µM | actives 0.64% (n = 360,000); in the data active = inhibition mostly above about 40%, no sharp cut-off; inactive = mostly below about 27%
A number is an active result. Compounds with a hit are over-represented: about 3% of the library has one in this group of screens.

What do the screens show for `COc1ccc(-n2c(C)cc(/C=C3/SC(=S)N(C)C3=O)c2C)cc1`?
SENP8 block-2: inactive

How did COc1ccccc1N=NC1C(=O)N(C(N)=S)N=C1C (centres undefined) do in these assays?
SENP7 block: inactive; SENP6 inh: inactive; Apaf1 inhib: inactive; SENP8 block-1: inactive; UBC13 polyUb: inactive; SENP8 block-2: inactive

Results for FC(F)(F)c1ccc2c(c1)C1C=CCC1C(c1ccncc1)N2 (centres undefined) ?
SENP8 block-2: 44

What do the screens show for `COc1ccc(NC(=O)CN2C(=O)NC(C)(c3ccc(C)cc3)C2=O)cn1` (centres undefined)?
SENP7 block: inactive; SENP6 inh: inactive; Apaf1 inhib: inactive; SENP8 block-1: inactive; UBC13 polyUb: inactive; SENP8 block-2: inactive

Results for CCN(CC)C(=O)Cn1cc(S(=O)(=O)CC(=O)N2CCOCC2)c2ccccc21 ?
SENP7 block: inactive; SENP6 inh: inactive; Apaf1 inhib: inactive; SENP8 block-1: inactive; UBC13 polyUb: inactive; SENP8 block-2: inactive

Results for CCCCCCSc1ccc(-c2nc3cc(C)ccn3c2NC2CCCCC2)cc1 ?
SENP7 block: inactive; SENP6 inh: inactive; Apaf1 inhib: 47; SENP8 block-1: inactive; UBC13 polyUb: inactive; SENP8 block-2: inactive

What do the screens show for `C=C[C@]1(C)C=C2CCC3[C@](C)(CCC[C@@]3(C)C(=O)O)C2CC1` (some centres undefined)?
SENP7 block: inactive; SENP6 inh: inactive; Apaf1 inhib: inactive; SENP8 block-1: inactive; UBC13 polyUb: inactive; SENP8 block-2: 60

What do the screens show for `CCN1/C(=C/c2ccc3cc(C)cc(C)c3[n+]2CC)Sc2cc(C)ccc21`?
SENP8 block-2: 23

How did Cc1sc2nc3c4ccccc4c(NCc4ccco4)nn3c(=O)c2c1C do in these assays?
SENP7 block: 76; SENP6 inh: 72; Apaf1 inhib: inactive; SENP8 block-1: 71; UBC13 polyUb: inactive; SENP8 block-2: inactive

What do the screens show for `C#CCOCCOCCOCCNc1nc(N2CCN(C(=O)[C@H]([C@@H](C)CC)n3cc([C@@H](N)CC(C)C)nn3)CC2)nc(N2CCN(C(=O)[C@H](CCCCN)n3cc([C@@H](N)C(C)CC)nn3)CC2)n1` (some centres undefined)?
SENP7 block: inactive; SENP6 inh: inactive; Apaf1 inhib: inactive; SENP8 block-1: inactive; UBC13 polyUb: inactive; SENP8 block-2: inactive

How did CCN(C(=O)COC(=O)/C=C/c1c(C)nn(-c2ccccc2)c1C)c1c(N)n(Cc2ccccc2)c(=O)[nH]c1=O do in these assays?
SENP8 block-2: inactive

What do the screens show for `COc1cccc(-c2nc(-c3ccc(Br)o3)no2)c1`?
SENP7 block: 84; SENP6 inh: 85; Apaf1 inhib: inactive; SENP8 block-1: 72; UBC13 polyUb: inactive; SENP8 block-2: inactive

How did O=C1NNC(c2ccccc2)=N/C1=C\c1ccccc1 do in these assays?
SENP7 block: inactive; SENP6 inh: inactive; Apaf1 inhib: inactive; SENP8 block-1: inactive; UBC13 polyUb: inactive; SENP8 block-2: 46.9

What do the screens show for `C=CCn1c(=NC(=O)c2cccc(N3C(=O)CCC3=O)c2)sc2cccc(OC)c21`?
SENP7 block: inactive; SENP6 inh: inactive; Apaf1 inhib: inactive; SENP8 block-1: inactive; UBC13 polyUb: inactive; SENP8 block-2: inactive

What do the screens show for `CCOC(=O)c1cccc(NC(=O)c2ccc3c(c2)C(=O)N(CC2CCCO2)C3=O)c1` (centres undefined)?
SENP7 block: inactive; SENP6 inh: inactive; Apaf1 inhib: inactive; SENP8 block-1: inactive; UBC13 polyUb: inactive; SENP8 block-2: inactive

How did CCn1ccnc1CN(C)Cc1c(C(=O)N2CCCCCCC2)nc2ccc(Cl)cn12 do in these assays?
SENP7 block: inactive; SENP6 inh: inactive; Apaf1 inhib: inactive; SENP8 block-1: inactive; UBC13 polyUb: inactive; SENP8 block-2: inactive

What do the screens show for `CCN(CC)c1ccc(/C=c2\sc3nnc(-c4ccccc4Cl)n3c2=O)cc1`?
SENP7 block: inactive; SENP6 inh: inactive; Apaf1 inhib: inactive; SENP8 block-1: inactive; UBC13 polyUb: inactive; SENP8 block-2: 61

What do the screens show for `COc1ccc(CNC(=O)c2c(N)n(CCCN3CCOCC3)c3nc4ccccc4nc23)cc1`?
SENP7 block: inactive; SENP6 inh: 68.4; Apaf1 inhib: 87.3; SENP8 block-1: 71.0; UBC13 polyUb: inactive; SENP8 block-2: inactive

How did Cc1ccsc1C(=O)Nc1nc2ccccc2[nH]1 do in these assays?
SENP7 block: 98.3; SENP6 inh: 98.6; Apaf1 inhib: inactive; SENP8 block-1: 94.7; UBC13 polyUb: inactive; SENP8 block-2: inactive

What do the screens show for `CC1Oc2ccccc2C=C1/C=N/Nc1ccc(C(=O)O)cc1` (centres undefined)?
SENP7 block: 89.0; SENP6 inh: 96.4; Apaf1 inhib: inactive; SENP8 block-1: 96.2; UBC13 polyUb: inactive; SENP8 block-2: inactive

Results for Cc1nnsc1C(=O)NC(=O)Nc1ccc(F)c(Cl)c1 ?
SENP7 block: inactive; SENP6 inh: 81.9; Apaf1 inhib: inactive; SENP8 block-1: 78.2; UBC13 polyUb: inactive; SENP8 block-2: inactive

Results for O=C(Nc1ccc(OCc2ccccc2)cc1)c1cccnc1 ?
SENP7 block: inactive; SENP6 inh: inactive; Apaf1 inhib: inactive; SENP8 block-1: inactive; UBC13 polyUb: inactive; SENP8 block-2: inactive

What do the screens show for `O=C1c2ccccc2C(=O)c2cc(N3CCCCC3)ccc21`?
SENP8 block-2: 43.7

How did Cc1[nH]n(-c2ccc(Cl)cc2)c(=O)c1N=Nc1cccnc1 do in these assays?
SENP7 block: inactive; SENP6 inh: inactive; Apaf1 inhib: inactive; SENP8 block-1: inactive; UBC13 polyUb: inactive; SENP8 block-2: 43

Results for C#CCOCCOCCOCCNc1nc(N2CCN(C(=O)CCCCCCCCCCNC(=O)[C@H]([C@@H](C)CC)n3cc(CCCCN=C(N)N)nn3)CC2)nc(N2CCN(C(=O)CCCCCCCCCCNC(=O)[C@H]([C@@H](C)CC)n3cc(CCCCN=C(N)N)nn3)CC2)n1 ?
SENP7 block: inactive; SENP6 inh: inactive; Apaf1 inhib: 41; SENP8 block-1: inactive; UBC13 polyUb: 126

What do the screens show for `CC(=O)CSc1nnc(CN2C(=O)CSc3ccc(C(F)(F)F)cc32)n1C`?
SENP7 block: inactive; SENP6 inh: inactive; Apaf1 inhib: inactive; SENP8 block-1: inactive; UBC13 polyUb: inactive; SENP8 block-2: inactive

How did CCCCN1C(=O)c2ccc(C(=O)OCC(=O)NCCc3ccc(S(N)(=O)=O)cc3)cc2C1=O do in these assays?
SENP7 block: inactive; SENP6 inh: inactive; Apaf1 inhib: inactive; SENP8 block-1: inactive; UBC13 polyUb: inactive; SENP8 block-2: inactive

What do the screens show for `COc1ccc(C(=O)NCC(=O)OCC(=O)NC2CCCCCC2)cc1OC`?
SENP7 block: inactive; SENP6 inh: inactive; Apaf1 inhib: inactive; SENP8 block-1: inactive; UBC13 polyUb: inactive; SENP8 block-2: inactive

What do the screens show for `COc1ccc(CCN2CC(C(=O)N3CCSCC3)CCC2=O)cc1` (centres undefined)?
SENP7 block: inactive; SENP6 inh: inactive; Apaf1 inhib: inactive; SENP8 block-1: inactive; UBC13 polyUb: inactive; SENP8 block-2: inactive

Results for Cc1ccc(NC(=O)Nc2cccc(Cl)c2)c(C(=O)O)c1 ?
SENP7 block: 69; SENP6 inh: inactive; Apaf1 inhib: inactive; SENP8 block-1: 73; UBC13 polyUb: inactive; SENP8 block-2: inactive

Results for O=C(N=C1c2ccccc2CN1c1ccc(F)c(Cl)c1)c1cccnc1Cl ?
SENP7 block: 61; SENP6 inh: 66; Apaf1 inhib: inactive; SENP8 block-1: 62; UBC13 polyUb: inactive

How did COc1ccc2c(c1OC)C(=O)O[C@@H]2[C@H]1c2c(cc3c(c2OC)OCO3)CCN1C do in these assays?
SENP7 block: inactive; SENP6 inh: inactive; Apaf1 inhib: inactive; SENP8 block-1: inactive; UBC13 polyUb: inactive; SENP8 block-2: 44
